Experimental data published in ChEMBL document CHEMBL1147883, “Design, synthesis, and biological evaluation of substituted-N-(thieno[2,3-b]pyridin-3-yl)-guanidines, N-(1H-pyrrolo[2,3-b]pyridin-3-yl)-guanidines, and N-(1H-indol-3-yl)-guanidines” (2007).

Tests used:
Assay type in all cases: functional, Rattus norvegicus
[1] = Insulinotropic activity in RIN5F cells assessed as stimulation of glucose-dependent insulin secretion per ug of protein at 0.1 uM
In short: (§1)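 Seeded at 0.2×10^6 cells/well, grown overnight to 80% confluence. PBS wash, then 40 min preincubation in Krebs-Ringer Hepes buffer (1.1 mM glucose, 0.5% BSA, pH 7.4). Supernatant insulin measured by rat insulin ELISA and normalized to total protein (pg/µg/h). n = 3, mean ± SD.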

[2] = Insulinotropic activity in RIN5F cells assessed as stimulation of glucose-dependent insulin secretion per ug of protein at 1 uM; in short: as §1
[3] = Insulinotropic activity in RIN5F cells assessed as stimulation of glucose-dependent insulin secretion per microgram of protein at 10 uM; in short: as §1

## N=C(N)Nc1c(C2CCCCC2)[nH]c2ncccc12
[1]
  Activity: 10.2 pg/h
[2]
  Activity: 12.5 pg/h
[3]
  Activity: 14.5 pg/h

## Cc1[nH]c2ncccc2c1NC(=N)N
[1]
  Activity: 11.5 pg/h
[2]
  Activity: 15.5 pg/h
[3]
  Activity: 29.5 pg/h

## N=C(N)Nc1c(Cc2ccccc2)[nH]c2ccc(Cl)cc12
[1]
  Activity: 11.2 pg/h
[2]
  Activity: 13.2 pg/h
[3]
  Activity: 15.4 pg/h

## Cc1[nH]c2ccccc2c1NC(=N)N
[1]
  Activity: 12.1 pg/h
[2]
  Activity: 16.1 pg/h
[3]
  Activity: 30.1 pg/h

## Cc1[nH]c2ccc(Cl)cc2c1C1=NCCN1
[1]
  Activity: 16.4 pg/h
[2]
  Activity: 20.6 pg/h
[3]
  Activity: 36.4 pg/h

## N=C(N)Nc1csc2ncc(Cl)cc12
[1]
  Activity: 10.2 pg/h
[2]
  Activity: 12.2 pg/h
[3]
  Activity: 14.2 pg/h

## N=C(N)Nc1c(C2CCCCC2)sc2ncccc12
[1]
  Activity: 10.1 pg/h
[2]
  Activity: 12.1 pg/h
[3]
  Activity: 14.1 pg/h

## Cc1sc2ncccc2c1NC(=N)N
[1]
  Activity: 11.1 pg/h
[2]
  Activity: 15.1 pg/h
[3]
  Activity: 29.1 pg/h

## CCCCNC(=O)NS(=O)(=O)c1ccc(C)cc1 [TOLBUTAMIDE]
[1]
  Activity: 19.9 pg/h
[2]
  Activity: 27.1 pg/h

## N=C(N)Nc1c(-c2ccccc2)sc2ncccc12
[1]
  Activity: 11.1 pg/h
[2]
  Activity: 15.1 pg/h
[3]
  Activity: 27.9 pg/h

## N=C(N)Nc1c(C2CCCCC2)[nH]c2ccc(Cl)cc12
[1]
  Activity: 11.2 pg/h
[2]
  Activity: 13.2 pg/h
[3]
  Activity: 15.9 pg/h

## N=C(N)Nc1c(Cc2ccccc2)sc2ncc(Cl)cc12
[1]
  Activity: 10.6 pg/h
[2]
  Activity: 12.6 pg/h
[3]
  Activity: 14.5 pg/h

## N=C(N)Nc1c[nH]c2ccc(Cl)cc12
[1]
  Activity: 11.1 pg/h
[2]
  Activity: 13.2 pg/h
[3]
  Activity: 15.5 pg/h

## CCc1sc2ncc(Cl)cc2c1NC(=N)N
[1]
  Activity: 14.8 pg/h
[2]
  Activity: 17.8 pg/h
[3]
  Activity: 31.5 pg/h

## N=C(N)Nc1c(-c2ccccc2)[nH]c2ncccc12
[1]
  Activity: 11.5 pg/h
[2]
  Activity: 15.5 pg/h
[3]
  Activity: 28.5 pg/h

## N=C(N)Nc1c(C2CCCCC2)[nH]c2ncc(Cl)cc12
[1]
  Activity: 10.8 pg/h
[2]
  Activity: 13.1 pg/h
[3]
  Activity: 15.1 pg/h

## N=C(N)Nc1c(-c2ccccc2)sc2ncc(Cl)cc12
[1]
  Activity: 14.9 pg/h
[2]
  Activity: 17.8 pg/h
[3]
  Activity: 31.6 pg/h

## Cc1[nH]c2ncc(Cl)cc2c1NC(=N)N
[1]
  Activity: 15.5 pg/h
[2]
  Activity: 19.1 pg/h
[3]
  Activity: 35.1 pg/h

## N=C(N)Nc1c(Cc2ccccc2)[nH]c2ncc(Cl)cc12
[1]
  Activity: 10.9 pg/h
[2]
  Activity: 12.9 pg/h
[3]
  Activity: 15 pg/h

## N=C(N)Nc1c(-c2ccccc2)[nH]c2ccc(Cl)cc12
[1]
  Activity: 15.9 pg/h
[2]
  Activity: 19.5 pg/h
[3]
  Activity: 35.5 pg/h

## N=C(N)Nc1c(Cc2ccccc2)[nH]c2ncccc12
[1]
  Activity: 10.9 pg/h
[2]
  Activity: 12.6 pg/h
[3]
  Activity: 14.9 pg/h

## N=C(N)Nc1c[nH]c2ncccc12
[1]
  Activity: 10.5 pg/h
[2]
  Activity: 12.5 pg/h
[3]
  Activity: 14.5 pg/h

## CCc1[nH]c2ccccc2c1NC(=N)N
[1]
  Activity: 11.1 pg/h
[2]
  Activity: 13.4 pg/h
[3]
  Activity: 16.1 pg/h

## N=C(N)Nc1c(C2CCCCC2)sc2ncc(Cl)cc12
[1]
  Activity: 10.5 pg/h
[2]
  Activity: 12.5 pg/h
[3]
  Activity: 14.5 pg/h

## CCc1[nH]c2ncccc2c1NC(=N)N
[1]
  Activity: 10.8 pg/h
[2]
  Activity: 13 pg/h
[3]
  Activity: 15 pg/h

## CCc1[nH]c2ncc(Cl)cc2c1NC(=N)N
[1]
  Activity: 15.1 pg/h
[2]
  Activity: 18.1 pg/h
[3]
  Activity: 33.1 pg/h

## Cc1sc2ncc(Cl)cc2c1NC(=N)N
[1]
  Activity: 15.1 pg/h
[2]
  Activity: 18.1 pg/h
[3]
  Activity: 32.1 pg/h

## CCc1[nH]c2ccc(Cl)cc2c1NC(=N)N
[1]
  Activity: 15.8 pg/h
[2]
  Activity: 19.5 pg/h
[3]
  Activity: 35.2 pg/h

## N=C(N)Nc1c(-c2ccccc2)[nH]c2ncc(Cl)cc12
[1]
  Activity: 15.2 pg/h
[2]
  Activity: 18.1 pg/h
[3]
  Activity: 33.1 pg/h

## N=C(N)Nc1c[nH]c2ncc(Cl)cc12
[1]
  Activity: 10.5 pg/h
[2]
  Activity: 12.5 pg/h
[3]
  Activity: 14.6 pg/h

## N=C(N)Nc1c(Cc2ccccc2)sc2ncccc12
[1]
  Activity: 10.5 pg/h
[2]
  Activity: 12.5 pg/h
[3]
  Activity: 14.5 pg/h

## N=C(N)Nc1c(Cc2ccccc2)[nH]c2ccccc12
[1]
  Activity: 11.1 pg/h
[2]
  Activity: 13.1 pg/h
[3]
  Activity: 15.1 pg/h

## CCc1sc2ncccc2c1NC(=N)N
[1]
  Activity: 10.6 pg/h
[2]
  Activity: 12.6 pg/h
[3]
  Activity: 14.6 pg/h

## N=C(N)Nc1c[nH]c2ccccc12
[1]
  Activity: 10.9 pg/h
[2]
  Activity: 13 pg/h
[3]
  Activity: 15 pg/h

## N=C(N)Nc1c(C2CCCCC2)[nH]c2ccccc12
[1]
  Activity: 10.9 pg/h
[2]
  Activity: 13.1 pg/h
[3]
  Activity: 15.1 pg/h

## N=C(N)Nc1c(-c2ccccc2)[nH]c2ccccc12
[1]
  Activity: 12.1 pg/h
[2]
  Activity: 16.1 pg/h
[3]
  Activity: 29.1 pg/h

## N=C(N)Nc1csc2ncccc12
[1]
  Activity: 10.1 pg/h
[2]
  Activity: 12.1 pg/h
[3]
  Activity: 14.1 pg/h

## Cc1[nH]c2ccc(Cl)cc2c1NC(=N)N
[1]
  Activity: 16.1 pg/h
[2]
  Activity: 20.1 pg/h
[3]
  Activity: 36 pg/h
